The source of these data is ChEMBL document CHEMBL1944524, “Synthesis and structure-activity relationship of 5-pyridazin-3-one phenoxypiperidines as potent, selective histamine H(3) receptor inverse agonists” (Bioorg Med Chem Lett, 2012).

Series [1] deals with Histamine H3 receptor (Homo sapiens, UniProt Q9Y5N1). The experiment in a line: Displacement of [3H]N-alpha-methylhistamine from human histamine H3 receptor expressed in CHO cells. In kind it is cell-based. For orientation: Loss of bound radioactivity is the signal in a displacement assay; it reports binding, not function.
Series [2] concerns the target Histamine H3 receptor (Rattus norvegicus, UniProt Q9QYN8). Briefly: Displacement of [3H]N-alpha-methylhistamine from rat histamine H3 receptor expressed in CHO cells. In kind it is cell-based.
Series [3] in a line: Ratio of drug level in brain to plasma in rat at 10 mg/kg, ip after 6 hrs. In kind it is ADME, organism-based. Details: dose 10 mg/kg, route intraperitoneal. The note with it: read-out: BPR. The procedure, abridged: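 Brain and plasma levels measured in rat 6 h after a 10 mg/kg ip dose; value is brain/plasma ratio.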
Series [4] is described as follows: Tmax in rat at 10 mg/kg, po. In kind it is ADME, organism-based. Set-up: dose 10 mg/kg, route oral. To be noted: in vivo. The procedure, abridged:
(§1)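 Rat PK study, dosed 1 mg/kg iv plus 10 or 5 mg/kg po. iv vehicle 3% DMSO, 30% solutol, 67% phosphate buffered saline; oral vehicle 50% Tween 80, 40% propylene carbonate, 10% propylene glycol.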

The nature of series [5]: Volume of distribution in rat at 1 mg/kg, iv. In kind it is ADME, organism-based. Details: dose 1 mg/kg, route intravenous. To be noted: in vivo. Summed up: as §1
Series [6] can be described thus: AUC in rat at 10 mg/kg, po. To be noted: plasma. Set-up: dose 10 mg/kg, route oral. In kind it is ADME, organism-based. The procedure, abridged:
as §1

The nature of series [7]: Cmax in rat at 10 mg/kg, po. The note with it: in vivo. Set-up: dose 10 mg/kg, route oral. In kind it is ADME, organism-based. Summed up: as §1
A short description of series [8]: Inhibition of cytochrome P450. In kind it is ADME. The procedure, abridged: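 CYP inhibition assessed against 5 CYP isoforms; IC50 determined.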
Series [9] in a line: Clearance in rat at 1 mg/kg, iv. In kind it is ADME, organism-based. Details: dose 1 mg/kg, route intravenous. The note with it: in vivo. Summed up: as §1
Series [10] is described as follows: Half life in rat at 1 mg/kg, iv. In kind it is ADME, organism-based. Set-up: dose 1 mg/kg, route intravenous. The note with it: in vivo. Summed up:
as §1

Series [11] can be described thus: Tmax in rat at 5 mg/kg, po. Details: dose 5 mg/kg, route oral. To be noted: in vivo. In kind it is ADME, organism-based. The procedure, abridged:
as §1

Series [12] has as its target Voltage-gated inwardly rectifying potassium channel KCNH2 (Homo sapiens, UniProt Q12809). Briefly: Inhibition of human ERG by patch clamp assay. Background: Patch clamp records ionic current or voltage across a cell membrane.
Series [13] is described as follows: Cmax in rat at 5 mg/kg, po. The class given is ADME, organism-based. Details: dose 5 mg/kg, route oral. To be noted: in vivo. The procedure, abridged: as §1
Series [14] can be described thus: Oral bioavailability in rat at 5 mg/kg. In kind it is ADME, organism-based. To be noted: in vivo. Summed up: as §1
A short description of series [15]: AUC in rat at 5 mg/kg, po. The class given is ADME, organism-based. Set-up: dose 5 mg/kg, route oral. To be noted: plasma. Summed up:
as §1

Series [16] in a line: Oral bioavailability in rat. The class given is ADME, organism-based. To be noted: in vivo. Summed up: as §1
The nature of series [17]: Half life in rat liver microsomes. The class given is ADME, Microsome. The procedure, abridged:
(§2)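 Stability in liver microsomes from rat, dog or human; half-life (min) determined.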
For orientation: Microsomes from liver hold many membrane-bound enzymes, among them those of drug oxidation.

Series [18] addresses T1, Muscarinic acetylcholine receptor M2 (Homo sapiens, UniProt P08172).
T1 sequence (P08172 whole entry): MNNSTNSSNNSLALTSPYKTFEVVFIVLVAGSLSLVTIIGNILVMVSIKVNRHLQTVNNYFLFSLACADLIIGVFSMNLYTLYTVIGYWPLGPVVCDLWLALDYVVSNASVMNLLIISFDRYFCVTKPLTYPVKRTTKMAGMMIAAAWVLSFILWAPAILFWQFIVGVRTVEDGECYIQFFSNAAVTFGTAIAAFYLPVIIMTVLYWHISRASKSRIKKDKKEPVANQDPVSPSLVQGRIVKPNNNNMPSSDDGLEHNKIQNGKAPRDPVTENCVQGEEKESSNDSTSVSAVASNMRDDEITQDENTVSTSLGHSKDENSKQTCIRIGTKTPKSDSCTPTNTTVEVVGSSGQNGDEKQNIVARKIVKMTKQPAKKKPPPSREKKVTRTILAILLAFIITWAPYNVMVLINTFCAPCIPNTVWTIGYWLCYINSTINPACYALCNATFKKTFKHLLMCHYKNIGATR
The experiment in a line: Inhibition of muscarinic M2 receptor.

The target of series [19] is Histamine H4 receptor (Homo sapiens) (UniProt Q9H3N8). The experiment in a line: Inhibition of human histamine H4 receptor at 10 uM. The procedure, abridged:
(§3)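 Selectivity screen against human H1, H2 and H4 receptors; percent inhibition at 10 µM.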

A short description of series [20]: Half life in human liver microsomes. The class given is ADME, Microsome. Summed up:
as §2

The nature of series [21]: Half life in dog liver microsomes. The class given is ADME, Canis lupus familiaris, Microsome. Summed up: as §2
The target of series [22] is Histamine H1 receptor (Homo sapiens) (UniProt P35367). The experiment in a line: Inhibition of human histamine H1 receptor at 10 uM. Summed up:
as §3

Series [23] deals with Histamine H2 receptor (Homo sapiens) (UniProt P25021). The experiment in a line: Inhibition of human histamine H2 receptor at 10 uM. Summed up:
as §3

Series [24] concerns Rattus norvegicus. Briefly: AUC in po dosed rat assessed as 5-[4-(1-cyclobutyl-piperidin-4-yloxy)-phenyl]-6-methyl-2H-pyridazin-3-one level. In kind it is ADME, organism-based, Plasma. The note with it: in vivo.
Series [25] relates to Rattus norvegicus. Briefly: Cmax in po dosed rat assessed as 5-[4-(1-cyclobutyl-piperidin-4-yloxy)-phenyl]-6-methyl-2H-pyridazin-3-one level. The class given is ADME, organism-based. Details: route oral. The note with it: in vivo.
The nature of series [26]: Cmax in po dosed rat. In kind it is ADME, organism-based. Set-up: route oral. The note with it: in vivo.
The nature of series [27]: AUC in po dosed rat. In kind it is ADME, organism-based. The note with it: plasma.

Voltage-gated inwardly rectifying potassium channel KCNH2, sequence (Q12809 whole entry): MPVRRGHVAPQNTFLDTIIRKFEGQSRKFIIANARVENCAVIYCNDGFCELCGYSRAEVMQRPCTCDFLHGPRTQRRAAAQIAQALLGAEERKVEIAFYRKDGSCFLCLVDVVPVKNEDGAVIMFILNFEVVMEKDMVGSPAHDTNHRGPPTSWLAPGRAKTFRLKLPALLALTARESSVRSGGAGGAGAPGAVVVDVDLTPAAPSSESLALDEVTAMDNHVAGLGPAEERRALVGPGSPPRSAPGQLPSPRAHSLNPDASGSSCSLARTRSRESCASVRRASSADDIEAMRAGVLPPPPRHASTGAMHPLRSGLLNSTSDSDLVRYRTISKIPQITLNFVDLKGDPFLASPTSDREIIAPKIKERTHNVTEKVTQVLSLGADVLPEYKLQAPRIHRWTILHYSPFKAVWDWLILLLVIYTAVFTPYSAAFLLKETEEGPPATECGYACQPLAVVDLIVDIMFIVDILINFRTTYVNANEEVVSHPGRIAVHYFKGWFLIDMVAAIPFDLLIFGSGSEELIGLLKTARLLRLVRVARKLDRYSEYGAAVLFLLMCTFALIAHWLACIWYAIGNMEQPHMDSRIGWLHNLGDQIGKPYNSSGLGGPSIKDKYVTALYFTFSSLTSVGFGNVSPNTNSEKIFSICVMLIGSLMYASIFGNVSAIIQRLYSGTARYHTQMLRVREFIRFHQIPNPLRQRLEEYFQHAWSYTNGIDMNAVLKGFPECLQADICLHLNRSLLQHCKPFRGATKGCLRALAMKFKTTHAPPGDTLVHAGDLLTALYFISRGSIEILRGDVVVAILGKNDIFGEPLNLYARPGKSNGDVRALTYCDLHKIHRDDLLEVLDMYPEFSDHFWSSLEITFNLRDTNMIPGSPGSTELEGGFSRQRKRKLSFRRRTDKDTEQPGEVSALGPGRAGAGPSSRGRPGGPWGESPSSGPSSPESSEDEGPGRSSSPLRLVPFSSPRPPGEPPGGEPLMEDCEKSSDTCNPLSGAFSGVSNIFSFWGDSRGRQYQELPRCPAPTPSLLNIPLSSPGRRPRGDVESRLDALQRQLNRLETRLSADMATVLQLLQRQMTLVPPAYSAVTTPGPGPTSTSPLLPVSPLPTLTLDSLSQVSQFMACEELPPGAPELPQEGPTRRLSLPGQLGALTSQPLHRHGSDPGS
Histamine H3 receptor (Homo sapiens, UniProt Q9Y5N1), sequence (Q9Y5N1 whole entry): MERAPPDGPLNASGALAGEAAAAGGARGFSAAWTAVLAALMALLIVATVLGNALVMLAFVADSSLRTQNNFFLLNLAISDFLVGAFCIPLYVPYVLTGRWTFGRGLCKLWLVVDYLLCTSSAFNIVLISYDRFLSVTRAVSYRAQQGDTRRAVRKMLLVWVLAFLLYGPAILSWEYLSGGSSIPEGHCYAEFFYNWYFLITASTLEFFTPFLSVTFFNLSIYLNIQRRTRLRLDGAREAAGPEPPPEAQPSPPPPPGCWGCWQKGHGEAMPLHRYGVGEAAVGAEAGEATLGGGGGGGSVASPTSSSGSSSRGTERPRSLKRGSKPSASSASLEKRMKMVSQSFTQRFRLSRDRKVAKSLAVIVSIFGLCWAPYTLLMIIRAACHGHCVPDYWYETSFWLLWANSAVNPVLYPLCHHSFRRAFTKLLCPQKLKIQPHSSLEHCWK
Histamine H3 receptor (Rattus norvegicus, UniProt Q9QYN8), sequence (Q9QYN8 whole entry): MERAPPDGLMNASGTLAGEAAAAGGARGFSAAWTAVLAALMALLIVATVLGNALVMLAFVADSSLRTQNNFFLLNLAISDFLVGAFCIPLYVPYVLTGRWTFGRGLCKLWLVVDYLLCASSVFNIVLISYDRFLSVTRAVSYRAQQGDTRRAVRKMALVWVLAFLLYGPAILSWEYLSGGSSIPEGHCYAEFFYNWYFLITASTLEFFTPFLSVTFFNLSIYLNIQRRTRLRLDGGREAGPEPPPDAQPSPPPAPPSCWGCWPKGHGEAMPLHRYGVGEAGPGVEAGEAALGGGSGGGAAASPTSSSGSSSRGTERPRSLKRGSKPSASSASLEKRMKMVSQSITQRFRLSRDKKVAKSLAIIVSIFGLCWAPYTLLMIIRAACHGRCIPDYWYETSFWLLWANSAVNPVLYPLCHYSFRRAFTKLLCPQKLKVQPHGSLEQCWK
Histamine H1 receptor (Homo sapiens), sequence (P35367 whole entry): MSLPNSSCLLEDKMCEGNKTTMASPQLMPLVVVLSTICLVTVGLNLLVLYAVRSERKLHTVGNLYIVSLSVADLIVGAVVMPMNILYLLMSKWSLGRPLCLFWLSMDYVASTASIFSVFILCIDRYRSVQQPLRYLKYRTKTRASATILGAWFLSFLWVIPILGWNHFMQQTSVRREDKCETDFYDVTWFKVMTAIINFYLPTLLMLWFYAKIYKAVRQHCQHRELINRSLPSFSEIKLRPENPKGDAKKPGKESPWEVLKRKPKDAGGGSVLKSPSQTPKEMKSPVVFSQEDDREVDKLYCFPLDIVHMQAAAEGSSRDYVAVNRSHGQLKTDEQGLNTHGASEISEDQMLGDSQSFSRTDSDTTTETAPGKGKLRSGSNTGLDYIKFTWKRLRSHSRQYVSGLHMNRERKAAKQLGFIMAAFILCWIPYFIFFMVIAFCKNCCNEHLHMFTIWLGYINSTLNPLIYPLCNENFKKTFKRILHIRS
Histamine H4 receptor (Homo sapiens), sequence (Q9H3N8 whole entry): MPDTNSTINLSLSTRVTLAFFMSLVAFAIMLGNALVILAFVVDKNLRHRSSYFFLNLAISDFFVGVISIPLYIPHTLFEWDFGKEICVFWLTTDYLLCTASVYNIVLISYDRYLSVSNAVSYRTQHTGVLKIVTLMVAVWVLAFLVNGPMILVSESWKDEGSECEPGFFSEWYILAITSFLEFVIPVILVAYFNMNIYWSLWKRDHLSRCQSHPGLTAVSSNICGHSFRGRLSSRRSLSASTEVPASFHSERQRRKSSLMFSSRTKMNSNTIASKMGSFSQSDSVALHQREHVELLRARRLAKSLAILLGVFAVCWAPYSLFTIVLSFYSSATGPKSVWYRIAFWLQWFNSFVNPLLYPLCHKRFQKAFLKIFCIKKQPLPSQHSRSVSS
Histamine H2 receptor (Homo sapiens), sequence (P25021 whole entry): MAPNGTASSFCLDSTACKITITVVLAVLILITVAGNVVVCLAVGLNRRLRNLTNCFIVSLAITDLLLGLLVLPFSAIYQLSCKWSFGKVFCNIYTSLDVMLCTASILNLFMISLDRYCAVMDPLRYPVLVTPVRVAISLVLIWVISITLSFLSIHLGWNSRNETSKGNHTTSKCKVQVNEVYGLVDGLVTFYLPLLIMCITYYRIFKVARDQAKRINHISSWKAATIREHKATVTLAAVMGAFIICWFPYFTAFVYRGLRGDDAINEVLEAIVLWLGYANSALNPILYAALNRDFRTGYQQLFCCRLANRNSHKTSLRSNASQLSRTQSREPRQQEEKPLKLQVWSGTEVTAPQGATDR

Take `Cc1nn(-c2ccsc2)c(=O)cc1-c1ccc(OC2CCN(C3CCC3)CC2)cc1`: the Ki at Histamine H3 receptor [1] was 3 nM; at Histamine H3 receptor [2], 8 nM.

Turning to `C[C@@H]1CCCN1CCCOc1ccc(-c2cn[nH]c(=O)c2)cc1`, the Kp at 6 h in [3] was 1.8. For the same compound, the Ki at Histamine H3 receptor [1] was 2.8 nM; at Histamine H3 receptor [2], 8.5 nM. Besides, in series [4], the time to peak (Tmax) worked out at 2 h. The same compound gave a Vd in series [5] of 0.8 L/kg. Moreover, in series [6], the AUC was 4210 ng·h/mL. The compound also yielded a Cmax in series [7] of 446 ng/mL.

Consider `Cc1cccc(-n2nc(C)c(-c3ccc(OC4CCN(C5CCC5)CC4)cc3)cc2=O)n1`, for which the Kp at 6 h in [3] was 1.6. Also, the IC50 in series [8] and in [12] was greater than 30000 nM throughout. For the same compound, the clearance in series [9] turned out to be 16 mL/min/kg. This compound gave a half-life in series [10] of 1.1 h. The Ki worked out at 4 nM at Histamine H3 receptor [1] and 10 nM on Histamine H3 receptor [2]. Besides, the Tmax in series [11] was 2 h. In [5], this compound yielded a Vd of 1.7 L/kg. In series [13], this compound showed a Cmax of 332 ng/mL. Also, the bioavailability in [14] was determined as 20%. Besides, in series [15], the AUC turned out to be 1270 ng·h/mL.

For `O=c1cc(-c2ccc(OC3CCN(C4CCC4)CC3)cc2)cn[nH]1`, the Ki on Histamine H3 receptor [1] and on Histamine H3 receptor [2] was 2 nM each time. Besides, the bioavailability in [16] was determined as 21%. The compound also returned an IC50 in series [12] of 2000 nM.

Take `Cc1nn(-c2ccccn2)c(=O)cc1-c1ccc(OC2CCN(C3CCC3)CC2)cc1`: the half-life in series [17] was greater than 0.667 h; in series [20] it was greater than 0.667 h; in [10] it was 1.3 h; in series [21], greater than 0.667 h. The IC50 is 340 nM in [18] and greater than 30000 nM in [8]. Also, the Kp at 6 h in series [3] turned out to be 1.6. Further, the inhibition in [19], in series [22] and in series [23] was less than 30% each time. In [9], the clearance worked out at 13 mL/min/kg. For the same compound, the Ki at Histamine H3 receptor [1] amounted to 3 nM; on Histamine H3 receptor [2], 9 nM. Moreover, the Tmax in [11] is 3.2 h. The Vd in series [5] stood at 1.4 L/kg. Besides, the peak level in series [13] (Cmax) was 287 ng/mL. Also, the bioavailability in [14] is 22%. The compound also displayed an AUC in series [15] of 1500 ng·h/mL.

With `O=c1cc(-c2ccc(OC3CCN(C4CCC4)CC3)nc2)cn[nH]1`, the inhibition constant Ki on Histamine H3 receptor [1] turned out to be 14 nM; at Histamine H3 receptor [2] it was 20 nM.

Regarding `Cc1nn(C)c(=O)cc1-c1ccc(OC2CCN(C3CCC3)CC2)cc1`, the results for the AUC (in the series on Rattus norvegicus [24]; in [27]) were 320 ng·h/mL and 337 ng·h/mL, respectively. Further, the half-life in series [17], in series [20] and in series [21] was greater than 0.667 h each time. Besides, the IC50 in [8] was greater than 30000 nM. Also, the Ki amounted to 4 nM on Histamine H3 receptor [1] and 8 nM on Histamine H3 receptor [2]. Also, the Cmax in the series with Rattus norvegicus [25] amounted to 68 ng/mL; in [26] it was 107 ng/mL. In series [16], this compound returned a bioavailability of 19%.

In the case of `CC1=NNC(=O)CC1c1ccc(OC2CCN(C3CCC3)CC2)cc1` (centres undefined), the figures for the AUC (in the series on Rattus norvegicus [24]; in series [27]) were 152 ng·h/mL and 370 ng·h/mL, respectively. Further, the half-life in series [17], in series [20] and in series [21] was greater than 0.667 h throughout. The compound further showed an IC50 in series [8] greater than 30000 nM. Also, the results for the inhibitory constant (Ki) on Histamine H3 receptor [1] and on Histamine H3 receptor [2] were 15 nM and 13 nM, respectively. Moreover, the Cmax with Rattus norvegicus [25] was determined as 34 ng/mL; in [26], 73 ng/mL. In addition, the bioavailability in series [16] worked out at 6%.

Turning to `Cc1cccnc1-n1nc(C)c(-c2ccc(OC3CCN(C4CCC4)CC3)cc2)cc1=O`, the Kp at 6 h in series [3] was 1. Further, the IC50 in series [8] and in series [12] was greater than 30000 nM each time. For the same compound, in series [9], the clearance was found to be 11 mL/min/kg. The compound further gave a half-life in [10] of 1.1 h. Further, the Ki at Histamine H3 receptor [1] was 6 nM; on Histamine H3 receptor [2], 17 nM. Further, the time to peak (Tmax) in [11] turned out to be 2.3 h. In series [5], this compound yielded a Vd of 1.1 L/kg. For the same compound, the highest level in series [13] (Cmax) was 505 ng/mL. This compound showed a bioavailability in [14] of 23%. In series [15], this compound gave an AUC of 1860 ng·h/mL.

For orientation: Ki means a dissociation constant, usually derived from enzyme kinetics or from competition with a known ligand. A higher Ki goes with lower affinity. One may read the Tmax as the time at which the peak concentration occurs. Broadly, the Vd is a proportionality between amount in the body and measured concentration, not a real space. By AUC is commonly meant concentration integrated over time. Usually Cmax stands for the peak of the concentration-time curve. As a reminder, the IC50 is the concentration that gives 50% inhibition. As a reminder, the clearance is a measure of how efficiently the substance is removed, as volume per time. A lower clearance goes with inefficient removal. One may read the half-life as the time in which the quantity being followed falls by half. In general, bioavailability refers to the share of a dose that reaches the circulation, judged against a reference dose that is usually intravenous. Lower therefore signals little systemic uptake. By inhibition is commonly meant how much of the control response was suppressed. Higher therefore signals strong suppression.
